Laboratory results: ChEMBL document CHEMBL1145015, “Structure-activity relationships of 1,2,4-benzotriazine 1,4-dioxides as hypoxia-selective analogues of tirapazamine” (J Med Chem, 2003)

Experiments:
[1] = Concentration required to reduce plating efficiency to 10 percent of controls, under aerobic conditions in mouse SCCVII tumor cells.; type: functional, SCC-7
Method in brief: (§1)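 SCCVII cells plated in glass dishes (2×10^5 to 1×10^6 per dish) 1–2 days ahead. Drug freshly dissolved, given in complete medium for 1 h at 37 °C with shaking. Hypoxia (<200 ppm O2) by repeated evacuation/flushing with 95% N2 + 5% CO2; aerobic controls flushed with 95% air + 5% CO2. Cells washed, trypsinized, replated. Crystal violet stain after 10–14 days, >50-cell colonies scored. C10 is the concentration giving 10% of control plating efficiency.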

[2] = Concentration required to reduce plating efficiency to 10 percent of controls, under hypoxic conditions in mouse SCCVII tumor cells.; type: functional, SCC-7; method in brief: as §1
[3] = Intraexperimental difference between the hypoxic and aerobic cytotoxicity; type: functional
Method in brief: (§2)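 Clonogenic SCCVII survival after 1 h drug exposure at 37 °C, either hypoxic (<200 ppm O2, 95% N2/5% CO2) or aerobic (95% air/5% CO2). Colonies of >50 cells counted after 10–14 days. HCR = aerobic C10 / hypoxic C10, with both values from the same experiment.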

[4] = Intraexperimental ratio of hypoxic TPZ C10 to hypoxic BTO C10 in mouse SCCVII tumor cells.; type: functional, SCC-7
Method in brief: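 Computed within each experiment from the clonogenic SCCVII assay (1 h drug exposure, hypoxia <200 ppm O2 by gas evacuation/flushing, colony counting after 10–14 days). RHT = C10 of TPZ under hypoxia divided by C10 of the analogue under hypoxia.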

SCC-7 [5] = assay: Inhibitory concentration against murine SCCVII cell line under hypoxic condition; type: functional, cell-based; conditions: Mus musculus
Method in brief: (§3)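 SRB proliferation assay in 96-well plates. SCCVII (200 cells) or HT-29 (1000 cells) seeded in αMEM + 10% FCS with glucose (17 mM final) and 100 μM 2'-deoxycytidine, then attached for 3 h. Cells exposed for 4 h at 37 °C to 2-fold serial dilutions in triplicate, either oxic (20% O2, 5% CO2) or in an anaerobic chamber (<0.001% O2). After washing, cells grew for 5 (oxic) or 6 (anoxic) days before SRB staining. IC50 values are the mean of three independent experiments.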

[6] = Intraexperimental difference between the hypoxic and aerobic cytotoxicity in mouse SCCVII tumor cells; type: functional, SCC-7; method in brief: as §2
HT-29 [7] = assay: Inhibitory concentration against human adenocarcinoma HT-29 cell line under hypoxic condition; type: functional, cell-based; method in brief: as §3
[8] = Interexperimental difference between the hypoxic and aerobic cytotoxicity using murine SCCVII cell line; type: functional, SCC-7
HT-29 [9] = assay: Interexperimental ratio of hypoxic TPZ C10 to hypoxic BTO C10 using human adenocarcinoma HT-29 cell line; type: functional
[10] = Interexperimental difference between the hypoxic and aerobic cytotoxicity using human adenocarcinoma HT-29 cell line; type: functional
SCC-7 [11] = assay: Interexperimental ratio of hypoxic TPZ C10 to hypoxic BTO C10 using murine SCCVII cell line; type: functional, Mus musculus
HT-29 [12] = assay: Inhibitory concentration against human adenocarcinoma HT-29 cell line under aerobic condition; type: functional, cell-based; method in brief: as §3
SCC-7 [13] = assay: Inhibitory concentration against murine SCCVII cell line under aerobic condition; type: functional, cell-based; conditions: Mus musculus; method in brief: as §3
[14] = Partition coefficient (logP); type: physicochemical; conditions: octanol/water
Method in brief: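 Octanol/water partition at pH 7.4, measured by low-volume shake flask. Drug in both the octanol and buffer phases quantified by HPLC.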

| IC50 (SCC-7 [5]) [µM] | IC50 (HT-29 [7]) [µM] | IC50 (HT-29 [12]) [µM] | IC50 (SCC-7 [13]) [µM] | logP [14] | SMILES | C10 [1] [µM] | C10 [2] [µM] | HCR [3] | RHT [4] | HCR [6] | HCR [8] | RHT (HT-29 [9]) | HCR [10] | RHT (SCC-7 [11]) |
| --- | --- | --- | --- | --- | --- | --- | --- | --- | --- | --- | --- | --- | --- | --- |
| – | – | – | – | – | CCCCS(=O)(=O)c1cccc2c1[n+]([O-])nc(N)[n+]2[O-] | 175 | 8.31 | 21.1 | 1.2 | – | – | – | – | – |
| – | – | – | – | – | CCN(CC)c1ccc2c(c1)[n+]([O-])c(N)n[n+]2[O-] | >1269 | >50.8 | – | <0.2 | – | – | – | – | – |
| – | – | – | – | – | CN(C)c1ccc2c(c1)[n+]([O-])nc(N)[n+]2[O-] | 3159 | 237 | 13.3 | 0.043 | – | – | – | – | – |
| – | – | – | – | – | COc1ccc2c(c1)[n+]([O-])c(N)n[n+]2[O-] | – | 127 | – | 0.08 | – | – | – | – | – |
| 12.2 | 23.3 | 4.2 | 2.1 | – | CN(C)c1cccc2c1[n+]([O-])c(N)n[n+]2[O-] | 30.5 | 25.8 | – | 0.39 | 1.2 | 0.18 | 0.2 | 0.18 | 0.2 |
| 13.5 | 28.8 | 624 | 288 | – | COc1cccc2c1[n+]([O-])nc(N)[n+]2[O-] | >135 | 25.4 | – | 0.4 | >5.3 | 25.7 | 0.2 | 21.9 | 0.2 |
| – | – | – | – | – | CCN(CC)c1cccc2c1[n+]([O-])c(N)n[n+]2[O-] | 58.7 | 67.7 | 0.87 | 0.15 | – | – | – | – | – |
| 0.61 | 0.73 | 19.8 | 12.2 | 0.46 | Nc1n[n+]([O-])c2cc(Cl)ccc2[n+]1[O-] | 271 | 9.48 | – | 1.1 | 28.6 | 20.4 | 7.2 | – | 3.9 |
| – | – | – | – | – | CN(C)c1ccc2c(c1)[n+]([O-])c(N)n[n+]2[O-] | 440 | >440 | <1 | <0.023 | – | – | – | – | – |
| 0.7 | 0.79 | 14.1 | 2.8 | – | Nc1n[n+]([O-])c2cc([N+](=O)[O-])ccc2[n+]1[O-] | 36.3 | 5.37 | – | 1.9 | 6.8 | 4.1 | 6.7 | 14.8 | 3.4 |
| – | – | – | – | – | COc1ccc2c(c1)[n+]([O-])nc(N)[n+]2[O-] | 1934 | 19.3 | 100 | 0.53 | – | – | – | – | – |
| – | – | – | – | 0.24 | Cc1cccc2c1[n+]([O-])nc(N)[n+]2[O-] | 2538 | 24.7 | 102.9 | 0.41 | – | – | – | – | – |
| – | – | – | – | 0.82 | CCN(CC)c1cccc2c1[n+]([O-])nc(N)[n+]2[O-] | 1904 | 114 | 16.7 | 0.089 | – | – | – | – | – |
| – | – | – | – | 0.13 | Cc1ccc2c(c1)[n+]([O-])nc(N)[n+]2[O-] | 2031 | 16.2 | 125 | 0.63 | – | – | – | – | – |
| – | – | – | – | – | CCCCS(=O)(=O)c1ccc2c(c1)[n+]([O-])c(N)n[n+]2[O-] | <102 | 16.2 | <6.3 | 0.63 | – | – | – | – | – |
| – | – | – | – | – | CS(=O)(=O)c1ccc2c(c1)[n+]([O-])c(N)n[n+]2[O-] | <274 | 26.1 | <10.5 | 0.39 | – | – | – | – | – |
| – | – | – | – | – | Nc1n[n+]([O-])c2ccc(C(F)(F)F)cc2[n+]1[O-] | 110 | 8.23 | 13.3 | 1.2 | – | – | – | – | – |
| – | – | – | – | – | Nc1n[n+]([O-])c2ccc(F)cc2[n+]1[O-] | 114 | 10.2 | 11.2 | 1 | – | – | – | – | – |
| 5.6 | – | 469 | 217 | 0.21 | Cc1ccc2c(c1)[n+]([O-])c(N)n[n+]2[O-] | 2901 | 17.4 | – | 0.58 | 166.7 | 42.6 | 0.4 | – | 0.4 |
| – | – | – | – | -1.15 | CS(=O)(=O)c1ccc2c(c1)[n+]([O-])nc(N)[n+]2[O-] | 251 | 31.7 | 7.9 | 0.32 | – | – | – | – | – |
| 1.2 | 2.1 | 8.7 | 23.7 | – | Nc1n[n+]([O-])c2c(F)cccc2[n+]1[O-] | 132 | 10.2 | – | 1 | 13 | 13.9 | 2.5 | 4.1 | 1.9 |
| – | – | – | – | – | CN(C)c1cccc2c1[n+]([O-])nc(N)[n+]2[O-] | 2769 | 157 | 17.6 | 0.065 | – | – | – | – | – |
| – | – | – | – | – | CCN(CC)c1ccc2c(c1)[n+]([O-])nc(N)[n+]2[O-] | > 725 | >72.5 | – | <0.14 | – | – | – | – | – |
| – | – | – | – | – | CCCCS(=O)(=O)c1ccc2c(c1)[n+]([O-])nc(N)[n+]2[O-] | >89.6 | 7.76 | >11.5 | 1.3 | – | – | – | – | – |
| – | – | – | – | – | Cc1cccc2c1[n+]([O-])c(N)n[n+]2[O-] | < 381 | 38.1 | <10 | 0.27 | – | – | – | – | – |
| – | – | – | – | – | COc1cccc2c1[n+]([O-])c(N)n[n+]2[O-] | 47.9 | 58 | 0.83 | 0.18 | – | – | – | – | – |
| – | – | – | – | – | Nc1n[n+]([O-])c2cccc(F)c2[n+]1[O-] | <76.1 | 10.2 | <7.5 | 1 | – | – | – | – | – |

| SMILES | IC50 (SCC-7 [5]) [µM] | IC50 (HT-29 [7]) [µM] | IC50 (HT-29 [12]) [µM] | IC50 (SCC-7 [13]) [µM] | logP [14] | C10 [1] [µM] | C10 [2] [µM] | HCR [3] | RHT [4] | HCR [6] | HCR [8] | RHT (HT-29 [9]) | HCR [10] | RHT (SCC-7 [11]) |
| --- | --- | --- | --- | --- | --- | --- | --- | --- | --- | --- | --- | --- | --- | --- |
| Nc1n[n+]([O-])c2ccc(Cl)cc2[n+]1[O-] | 0.98 | 1.3 | 41.2 | 21.1 | – | 140 | 6.47 | – | 1.6 | 21.6 | 22.5 | 4.1 | 33 | 2.4 |
| Nc1n[n+]([O-])c2cccc(Cl)c2[n+]1[O-] | – | – | – | – | 0.07 | 10.2 | 7.46 | 1.4 | 1.4 | – | – | – | – | – |
| Nc1n[n+]([O-])c2c(C(F)(F)F)cccc2[n+]1[O-] | – | – | – | – | 0.53 | 626 | 5.56 | 112.5 | 1.8 | – | – | – | – | – |
| Nc1n[n+]([O-])c2cc(F)ccc2[n+]1[O-] | 1.1 | 1.87 | 47.8 | 17.6 | – | 381 | 5.41 | – | 1.9 | 70.3 | 19.3 | 2.8 | 21.7 | 2.2 |
| Nc1n[n+]([O-])c2c(Cl)cccc2[n+]1[O-] | 0.45 | 0.55 | 7.7 | 8.2 | 0.17 | 102 | 2.58 | – | 3.9 | 39.4 | 15.9 | 9.6 | – | 5.2 |
